What was measured:
[1] = Cytotoxicity against human MT4 cells assessed as cell viability by MTT assay; type: cell-based
In short: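 Mock-infected MT-4 cells exposed to a range of compound concentrations. Viable cells measured by MTT colorimetry at day 5. CC₅₀ = concentration causing 50% death of non-infected cells. Means of two to three independent experiments, each in triplicate.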

[2] = test system: Human immunodeficiency virus 1; test: Antiviral activity against HIV1 NL4.3 infected in human MT4 cells assessed as inhibition of virus-induced cell death measured after 5 days of infection by MTT method; type: functional, organism-based; settings: Human immunodeficiency virus 1, NL4.3, MT4, 120 h
In short: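 Lymphoid MT-4 cells (NIH AIDS Reagent Program) infected with HIV-1 NL4-3 in the presence of varying compound concentrations. On day 5 post-infection, viable cells were counted by MTT tetrazolium colorimetry. EC₅₀ = concentration inhibiting virus-induced cell death by 50%. Means of two to three independent experiments, each in triplicate.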

[3] = Selectivity index, ratio of CC50 for human MT4 cells to EC50 for HIV1 NL4.3 infected in human MT4 cells; type: toxicity, cell-based; settings: read-out: Ratio CC50/EC50
In short: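 Ratio CC₅₀/EC₅₀. CC₅₀ is from mock-infected MT-4 cells and EC₅₀ from HIV-1 NL4-3-infected MT-4 cells, both read by MTT at day 5 post-infection.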

[4] = test system: Human immunodeficiency virus 1; test: Antiviral activity against HIV1 3B infected in human CEM cells assessed as protection of cells monitored by giant cell formation by microscopy; type: functional, organism-based; settings: Human immunodeficiency virus 1, 3B, CCRF-CEM
In short: (§1)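 Human CEM cultures (~3 × 10⁵ cells/mL) infected with ~100 CCID₅₀ per mL of HIV-1 IIIB or HIV-2 ROD, seeded with serial compound dilutions. Incubated 4 days at 37 °C; syncytium (giant cell) formation scored by microscopy. EC₅₀ = concentration protecting cells from viral cytopathicity by 50%. Means of two to three independent experiments, each in triplicate.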

[5] = test system: Human immunodeficiency virus 2; test: Antiviral activity against HIV-2 ROD infected in human CEM cells assessed as protection of cells monitored by giant cell formation by microscopy; type: functional, organism-based; settings: Human immunodeficiency virus 2, ISOLATE ROD, CCRF-CEM; in short: as §1
[6] = test system: Human immunodeficiency virus 1; test: Antiviral activity against HIV1 harboring reverse transcriptase K103N mutant infected in human MT4 cells assessed as inhibition of virus-induced cell death measured after 5 days of infection by MTT method; type: functional, organism-based; settings: Human immunodeficiency virus 1, MT4, 120 h
In short: (§2)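 MT-4 cells infected with the named NNRTI-resistant HIV-1 RT mutant strain, in the presence of a range of compound concentrations. Viable cells counted at day 5 post-infection by tetrazolium (MTT) colorimetry. […] Mean of 2–3 independent experiments, each in triplicate.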

[7] = test system: Human immunodeficiency virus 1; test: Antiviral activity against HIV1 harboring reverse transcriptase Y181C mutant infected in human MT4 cells assessed as inhibition of virus-induced cell death measured after 5 days of infection by MTT method; type: functional, organism-based; settings: Human immunodeficiency virus 1, MT4, 120 h; in short: as §2
[8] = test system: Human immunodeficiency virus 1; test: Antiviral activity against HIV1 harboring reverse transcriptase […] mutant infected in human MT4 cells assessed as inhibition of virus-induced cell death measured after 5 days of infection by MTT method; type: functional, organism-based; settings: Human immunodeficiency virus 1, MT4, 120 h; in short: as §2
[9] = test system: Human immunodeficiency virus 1; test: Antiviral activity against HIV1 harboring reverse transcriptase K103N/Y181C double mutant infected in human MT4 cells assessed as inhibition of virus-induced cell death measured after 5 days of infection by MTT method; type: functional, organism-based; settings: Human immunodeficiency virus 1, MT4, 120 h; in short: as §2
[10] = test system: Human immunodeficiency virus 1; test: Ratio of EC50 for HIV1 harboring reverse transcriptase K103N/Y181C double mutant to EC50 for wild type HIV1 NL4.3; type: functional
In short: (§3)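 Fold change is the EC50 against the named mutant strain divided by the EC50 against wild-type HIV-1 NL4-3. […] Means of 2–3 independent experiments in triplicate.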

[11] = test system: Human immunodeficiency virus 1; test: Ratio of EC50 for HIV1 harboring reverse transcriptase K103N mutant to EC50 for wild type HIV1 NL4.3; type: functional; in short: as §3
[12] = test system: Human immunodeficiency virus 1; test: Ratio of EC50 for HIV1 harboring reverse transcriptase Y181C mutant to EC50 for wild type HIV1 NL4.3; type: functional; in short: as §3
[13] = test system: Human immunodeficiency virus 1; test: Ratio of EC50 for HIV1 harboring reverse transcriptase […] mutant to EC50 for wild type HIV1 NL4.3; type: functional; in short: as §3
[14] = target: T1, Human immunodeficiency virus type 1 reverse transcriptase (Human immunodeficiency virus 1, UniProt Q72547); test: Inhibition of HIV1 wild-type reverse transcriptase using [3H]dTTP by scintillation counting
[15] = target: Human immunodeficiency virus type 1 reverse transcriptase (Human immunodeficiency virus 1, UniProt Q72547, K103N); test: Inhibition of HIV1 wild-type reverse transcriptase K103N mutant using [3H]dTTP by scintillation counting
[16] = target: T1, Human immunodeficiency virus type 1 reverse transcriptase; test: Inhibition of HIV1 wild-type reverse transcriptase Y181I/Y181C mutant using [3H]dTTP by scintillation counting
[17] = target: Human immunodeficiency virus type 1 reverse transcriptase (Human immunodeficiency virus 1, UniProt Q72547, L100I); test: Inhibition of HIV1 wild-type reverse transcriptase L100I mutant using [3H]dTTP by scintillation counting
In short: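 RNA-dependent DNA polymerase activity of recombinant RT (2–4 nM) on poly(rA)/oligo(dT) 10:1 with [3H]dTTP (1 Ci/mmol). Incubation at 37 °C. Acid-insoluble radioactivity collected on GF/C filters after 5% cold TCA, counted by scintillation.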

[18] = test system: Human immunodeficiency virus 1; test: Antiviral activity against HIV1 harboring reverse transcriptase Y188L mutant infected in human MT4 cells assessed as inhibition of virus-induced cell death measured after 5 days of infection by MTT method; type: functional, organism-based; settings: Human immunodeficiency virus 1, MT4, 120 h; in short: as §2
[19] = test system: Human immunodeficiency virus 1; test: Ratio of EC50 for HIV1 harboring reverse transcriptase Y188L mutant to EC50 for wild type HIV1 NL4.3; type: functional; in short: as §3
[20] = target: Human immunodeficiency virus type 1 reverse transcriptase (Human immunodeficiency virus 1, UniProt Q72547, V106A); test: Inhibition of HIV1 wild-type reverse transcriptase V106A mutant using [3H]dTTP by scintillation counting
[21] = test system: Human immunodeficiency virus 1; test: Ratio of EC50 for HIV1 harboring reverse transcriptase K103N mutant to EC50 for wild type HIV1 3B; type: functional

Structure (SMILES) | CC50 [1] [nM] | EC50 [2] [nM] | selectivity ratio [3] | EC50 [4] [nM] | EC50 [5] [nM] | EC50 [6] [nM] | EC50 [7] [nM] | EC50 [8] [nM] | EC50 [9] [nM] | Ratio EC50 [10] | Ratio EC50 [11] | Ratio EC50 [12] | Ratio EC50 [13] | IC50 [14] [nM] | IC50 [15] [nM] | IC50 [16] [nM] | IC50 [17] [nM] | EC50 [18] [nM] | Ratio EC50 [19] | IC50 [20] [nM] | further results
Cc1cccc(CCNC(=O)c2[nH]c3ccc(Cl)cc3c2S(=O)(=O)c2cc(C)cc(C)c2)c1 | > 52000 | 6.2 | > 8380 | 7.3 | > 25000 | 260 | 1200 | 31 | > 51900 | >8383 | 42 | 194 | 5 | 190 | > 20000 | > 20000 | 1300 |  |  |  | 
Cc1cc(C)cc(S(=O)(=O)c2c(C(=O)N[C@H](C)c3ccccc3)[nH]c3ccc(Cl)cc23)c1 |  | 2.1 |  |  |  | 4.3 | 86 |  | 1670 | 795 | 2 | 41 |  | 39 | 90 | 2530 | 50 | 193 | 92 | 65 | 
Cc1cc(C)cc(S(=O)(=O)c2c(C(=O)N[C@@H](C)c3ccccc3)[nH]c3ccc(Cl)cc23)c1 |  | 6.3 |  |  |  | 128 | 3470 |  | > 36400 | >5778 | 20 | 550 |  | 50 | 9400 | > 20000 | 80 | > 36400 | >5778 | 28 | 
Cc1cc(C)cc(S(=O)(=O)c2c(C(=O)NC(C)c3ccccc3)[nH]c3ccc(Cl)cc23)c1 (racemic) | > 53500 | 0.6 | > 206000 | 16 | > 10000 | 33 | 720 | 26 | 3270 | 5445 | 55 | 1200 | 43 | 40 | 540 | 8230 | 70 |  |  | 50 | 
Cc1cc(C)cc(S(=O)(=O)c2c(C(=O)NC(C)Cc3ccccc3)[nH]c3ccc(Cl)cc23)c1 (racemic) |  |  |  | 91 |  | 530 | > 1000 | 380 | > 2080 | 23 |  | >11 | 4.2 |  |  |  |  | > 1000 | >11 |  | Ratio EC50 [21]: 5.8
